How the values were obtained:
[1] = Acute toxicity in ip dosed mouse; type: organism-based; settings: in vivo, read-out: ALD50
Rattus norvegicus = test: Anticonvulsant activity in Charles foster rat assessed as protection against maximal electroshock-induced seizures at 30 mg/kg, ip administered 1 hr before electroshock challenge; type: functional; settings: route intraperitoneal
In short: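 Charles Foster rats of either sex, 90–150 g, in groups of ten, dosed i.p. with test drug or phenytoin sodium 30 mg/kg. 1 h after dosing, shock of 150 mA delivered by convulsiometer through ear electrodes for 2 s. Presence or absence of extensor response recorded.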

COc1ccc(N/C=C2\C(c3ccc(O)cc3)=Nc3ccccc3OC2c2cccc(OC)c2)cc1 (configuration not stated)
LD50 [1]: > 1000 mg/kg | Activity (Rattus norvegicus): 70%

Oc1ccc(C2=Nc3ccccc3OC(c3ccccc3Cl)C2)cc1 (configuration not stated)
LD50 [1]: > 1000 mg/kg | Activity (Rattus norvegicus): 70%

Oc1ccc(C2=Nc3ccccc3SC(c3ccc(Cl)cc3)C2)cc1 (configuration not stated)
LD50 [1]: > 1000 mg/kg | Activity (Rattus norvegicus): 70%

Oc1ccc(C2=Nc3ccccc3OC(c3ccc(Cl)cc3)C2)cc1 (configuration not stated)
LD50 [1]: > 1000 mg/kg | Activity (Rattus norvegicus): 60%

Oc1ccc(C2=Nc3ccccc3OC(c3ccc(O)cc3)C2)cc1 (configuration not stated)
LD50 [1]: > 1000 mg/kg | Activity (Rattus norvegicus): 70%

COc1cccc(C2Sc3ccccc3N=C(c3ccc(O)cc3)/C2=C\Nc2ccc(Cl)cc2)c1 (configuration not stated)
LD50 [1]: > 1000 mg/kg | Activity (Rattus norvegicus): 40%

COc1ccc(N/C=C2\C(c3ccc(O)cc3)=Nc3ccccc3SC2c2cccc(OC)c2)cc1 (configuration not stated)
LD50 [1]: > 1000 mg/kg | Activity (Rattus norvegicus): 50%

Oc1ccc(C2=Nc3ccccc3OC(c3ccccc3O)C2)cc1 (configuration not stated)
LD50 [1]: > 1000 mg/kg | Activity (Rattus norvegicus): 60%

COc1cccc(C2Oc3ccccc3N=C(c3ccc(O)cc3)/C2=C\Nc2ccc(Cl)cc2)c1 (configuration not stated)
LD50 [1]: > 1000 mg/kg | Activity (Rattus norvegicus): 30%

Oc1ccc(C2=Nc3ccccc3OC(c3ccccc3Cl)/C2=C/Nc2ccc(Cl)cc2)cc1 (configuration not stated)
LD50 [1]: > 1000 mg/kg | Activity (Rattus norvegicus): 50%

Oc1ccc(C2=Nc3ccccc3OC(c3ccc(Cl)cc3)/C2=C/Nc2ccc(Cl)cc2)cc1 (configuration not stated)
LD50 [1]: > 1000 mg/kg | Activity (Rattus norvegicus): 60%

COc1ccc(N/C=C2\C(c3ccc(O)cc3)=Nc3ccccc3OC2c2ccccc2Cl)cc1 (configuration not stated)
LD50 [1]: > 1000 mg/kg | Activity (Rattus norvegicus): 60%

Oc1ccc(C2=Nc3ccccc3SC(c3ccccc3Cl)/C2=C/Nc2ccc(Cl)cc2)cc1 (configuration not stated)
LD50 [1]: > 1000 mg/kg | Activity (Rattus norvegicus): 70%

Oc1ccc(C2=Nc3ccccc3SC(c3ccccc3Cl)C2)cc1 (configuration not stated)
LD50 [1]: > 1000 mg/kg | Activity (Rattus norvegicus): 80%

Oc1ccc(C2=Nc3ccccc3SC(c3ccccc3O)C2)cc1 (configuration not stated)
LD50 [1]: > 1000 mg/kg | Activity (Rattus norvegicus): 70%

Oc1ccc(C2=Nc3ccccc3SC(c3ccc(O)cc3)C2)cc1 (configuration not stated)
LD50 [1]: > 1000 mg/kg | Activity (Rattus norvegicus): 60%

COc1cccc(C2CC(c3ccc(O)cc3)=Nc3ccccc3O2)c1 (configuration not stated)
LD50 [1]: > 1000 mg/kg | Activity (Rattus norvegicus): 20%

COc1cccc(C2CC(c3ccc(O)cc3)=Nc3ccccc3S2)c1 (configuration not stated)
LD50 [1]: > 1000 mg/kg | Activity (Rattus norvegicus): 30%

COc1ccc(N/C=C2\C(c3ccc(O)cc3)=Nc3ccccc3OC2c2ccc(Cl)cc2)cc1 (configuration not stated)
LD50 [1]: > 1000 mg/kg | Activity (Rattus norvegicus): 50%

Oc1ccc(C2=Nc3ccccc3SC(c3ccc(Cl)cc3)/C2=C/Nc2ccc(Cl)cc2)cc1 (configuration not stated)
LD50 [1]: > 1000 mg/kg | Activity (Rattus norvegicus): 70%

Oc1ccc(C2=Nc3ccccc3SC(c3ccccc3O)/C2=C/Nc2ccc(Cl)cc2)cc1 (configuration not stated)
LD50 [1]: > 1000 mg/kg | Activity (Rattus norvegicus): 60%

Oc1ccc(C2=Nc3ccccc3SC(c3ccc(O)cc3)/C2=C/Nc2ccc(Cl)cc2)cc1 (configuration not stated)
LD50 [1]: > 1000 mg/kg | Activity (Rattus norvegicus): 60%

COc1ccc(N/C=C2\C(c3ccc(O)cc3)=Nc3ccccc3SC2c2ccccc2Cl)cc1 (configuration not stated)
LD50 [1]: > 1000 mg/kg | Activity (Rattus norvegicus): 90%

COc1ccc(N/C=C2\C(c3ccc(O)cc3)=Nc3ccccc3SC2c2ccc(Cl)cc2)cc1 (configuration not stated)
LD50 [1]: > 2000 mg/kg | Activity (Rattus norvegicus): 70%

COc1ccc(N/C=C2\C(c3ccc(O)cc3)=Nc3ccccc3SC2c2ccccc2O)cc1 (configuration not stated)
LD50 [1]: > 1000 mg/kg | Activity (Rattus norvegicus): 70%

COc1ccc(N/C=C2\C(c3ccc(O)cc3)=Nc3ccccc3OC2c2ccccc2O)cc1 (configuration not stated)
LD50 [1]: > 1000 mg/kg | Activity (Rattus norvegicus): 60%

COc1ccc(N/C=C2\C(c3ccc(O)cc3)=Nc3ccccc3SC2c2ccc(O)cc2)cc1 (configuration not stated)
LD50 [1]: > 1000 mg/kg | Activity (Rattus norvegicus): 60%

Oc1ccc(C2=Nc3ccccc3OC(c3ccccc3O)/C2=C/Nc2ccc(Cl)cc2)cc1 (configuration not stated)
LD50 [1]: > 1000 mg/kg | Activity (Rattus norvegicus): 60%

Oc1ccc(C2=Nc3ccccc3OC(c3ccc(O)cc3)/C2=C/Nc2ccc(Cl)cc2)cc1 (configuration not stated)
LD50 [1]: > 1000 mg/kg | Activity (Rattus norvegicus): 70%

COc1ccc(N/C=C2\C(c3ccc(O)cc3)=Nc3ccccc3OC2c2ccc(O)cc2)cc1 (configuration not stated)
LD50 [1]: > 1000 mg/kg | Activity (Rattus norvegicus): 50%

O=C1N=C([O-])NC1(c1ccccc1)c1ccccc1.[Na+] [PHENYTOIN SODIUM]
Activity (Rattus norvegicus): 80%

CC(O)CO (configuration not stated) [PROPYLENE GLYCOL]
Activity (Rattus norvegicus): 0%
